# STAT1 activator: STAT1 signaling activators, primary screen, cell-based, HTS, luciferase reporter; NIH 3T3 STAT1-luciferase reporter, IFN-gamma, luminescence; 100% = IFN-gamma alone, no compound; activation (% of control), % at 5.5 µM; 200,000 compounds, 2.6% hits; AID 932, 2007;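 active = activation above the screen-wide mean activation plus 3 SD, cut at about 130% in these data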;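 also: raw ratio to IFN-gamma control signal so 100% means no change and 0% no light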
# APP 5'UTR act: activators of APP 5'UTR luciferase reporter, primary screen, SH-SY5Y cells | 190,000 compounds, 1% hits | activation, % at 2 µM | SH-SY5Y APP 5'UTR luciferase reporter, luminescence; zero percent = DMSO vehicle wells;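 active = activation above a set limit, based on mean plus 3 SD of controls, cut at about 140% in these data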
# STAT1 blocker: STAT1 signaling inhibitors, primary screen, cell-based, HTS, luciferase reporter; AID 920, 2007; 200,000 compounds, 0.35% hits; NIH 3T3 STAT1-luciferase reporter, IFN-gamma, luminescence; inhibition, % at 5.5 µM;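 active = inhibition above a set limit, the mean inhibition across all tested compounds plus 3 SD, cut at about 34% in these data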;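 also: 0% = IFN-gamma with DMSO and 100% = IFN-gamma with 300 µM nifuroxazide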
# STAT3 inh: IL-6 driven STAT3 reporter inhibitors, primary screen, U3A cells, luciferase, luminescence, MLSCN library | IL-6 STAT3-luciferase reporter; host cell line lacks STAT1 | inhibition, % at 5.5 µM | 190,000 compounds, 0.89% hits | AID 862, 2007;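 active = inhibition above the mean inhibition across all screened compounds plus 3 SD, cut at about 44% in these data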;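 also: 0% = DMSO only wells and 100% = 100 µM nifuroxazide control wells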
# NF-kB expr up: activators of NF-kB expression in neurons, primary screen, cell-based, HTS; AID 1239, 2008; human neuronal cells, NF-kB reporter expression; stronger effect = higher value; fold change at 12.5 µM; 190,000 compounds, 1.6% hits; in the data active = fold change above about 3.3
# STAT3 activator: IL-6 driven STAT3 reporter potentiators, primary screen, U3A cells, luciferase, luminescence, MLSCN library | activation (% of control), % at 5.6 µM | 190,000 compounds, 0.91% hits | IL-6 STAT3-luciferase reporter; 100% = signal with IL-6 EC80 alone;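 active = activation above the screen-wide mean of compound activation plus 3 SD, cut at about 130% in these data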;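 also: 0% = background luminescence of wells with medium and substrate only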
#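 Material: STAT3-luciferase reporter U3A cells; Probe or stimulus: IL-6 (33 ng/mL); Incubation: compound pre-incubation 1 h before IL-6, then 6 h stimulation at 37 °C; Technique: luminescence from STAT3-driven luciferase reporter; Evaluation: % activation versus median of IL-6-stimulated wells; Controls: IL-6-only high control.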
# Active calls of the source: *; nt = no result shown. Shown are actives, neighbours in structure and some others; about 4.9% of the full set was active somewhere.
SMILES,STAT1 activator,APP 5'UTR act,STAT1 blocker,STAT3 inh,NF-kB expr up,STAT3 activator
CC(C)c1ccc2c(c1)C1(NN=C(c3ccccc3)S1)C(=O)N2 (configuration not stated),128.7*,132.9,-35.7,-10.5,1.73,110.0
CN(C)/C=C(\C#N)C(=O)N/N=C/c1ccccc1,126.2,14.5,-28.5,0.6,1.96,106.3
CC1CCc2cc(F)ccc2N1C(=O)CSc1nnc2c(n1)[nH]c1ccccc12 (configuration not stated),108.7,-7.4,-9.6,-2.4,0.35,107.2
Cc1cccnc1Nc1nc(-c2ccc(O)cc2O)cs1,121.0,35.9,-23.2,6.0,3.88*,97.4
O=C(CSc1ccc(-c2ccco2)nn1)NCc1ccccc1,101.3,18.8,-1.4,3.5,1.01,95.8
Cc1ccc(S(=O)(=O)NC(C(=O)Oc2cc3oc(=O)cc(C)c3cc2Cl)C(C)C)cc1 (configuration not stated),90.1,-2.1,11.0,5.1,0.92,98.7
Cc1ccc(-c2nc(=S)c3c(n2Cc2ccco2)CCCC3)cc1,99.9,-4.2,1.5,-47.0,1.76,143.0*
Cc1cccc(NC(=O)CN(C)S(=O)(=O)c2ccc(Cl)cc2)n1,99.5,41.7,-0.7,1.9,1.02,103.9
Cc1cc(C)n(-c2nc3ccccc3c(=O)n2OCc2ccc(F)cc2)n1,91.1,13.8,9.7,-31.1,1.15,135.2*
Cc1cccc(NC(=O)c2sc(Cl)nc2C)c1C,102.3,-0.7,-2.6,9.4,1.17,92.9
COc1ccc(Nc2nc(N)nc(CSC(=S)N3CCCCC3)n2)cc1,128.6*,13.0,-28.3,-13.6,1.51,116.3
O=C(c1ccccc1NS(=O)(=O)c1cccc2cccnc12)N1CCOCC1,99.1,-5.5,2.6,7.8,1.12,97.5
CCOC(=O)c1c(-c2ccccc2)nc2cc(C)ccn12,133.3*,57.1,-37.3,-5.9,1.96,105.8
Cc1ccc2nc(-c3ccc(NC(=O)CNC4CC4)cc3)sc2c1,114.5,199.0*,-15.8,29.8,5.33*,77.9
CCOC(=O)c1sc(-c2ccc(Br)cc2)cc1N,137.3*,77.0,-41.9,0.7,2.5,101.7
COc1ccc(-c2csc(N3N=C(C)C(C)C3=O)n2)cc1 (configuration not stated),132.5*,40.7,-34.3,7.1,2.23,101.2
O=C(Nc1ccc2oc(-c3ccccc3)nc2c1)c1ccccc1F,145.5*,102.3,-55.9,5.7,2.82,96.4
Cc1onc(-c2ccccc2Cl)c1C(=O)Oc1cccc2cccnc12,87.6,11.2,12.8,13.4,0.95,98.2
CCc1ccc(CNc2ccc3c(c2)ncn3C)cc1,148.1*,102.4,-52.9,-5.0,2.37,110.8
CCN1CC(CN(C)Cc2cn(-c3ccc(C)cc3)nc2-c2cccc(C)c2)CC1=O (configuration not stated),104.7,0.3,-5.1,4.7,1.09,101.0
CCC(C)NC(=O)CSc1nnc(-c2ccc(Cl)cc2)n1N (configuration not stated),98.7,28.1,-1.1,-5.1,0.99,105.3
CC1(C)CC(=O)C2=C(C1)N(c1ccccc1)C(=O)C2(O)C(F)(F)F (configuration not stated),95.3,17.2,5.3,3.6,1.14,96.9
Cc1ccc2nc(C)/c(=N\O)c(C)nc2c1,137.1*,195.4*,-41.5,-19.5,1.41,116.5
O=C(NCCCn1ccnc1)c1ccc(N2CCCCC2)c([N+](=O)[O-])c1,99.9,1.1,-1.3,18.1,0.99,89.9
CN(C)CCCNC(=O)c1cc2sc3ccccc3c2s1,106.3,-4.8,-6.9,3.7,1.38,101.9
SMILES,STAT1 activator,APP 5'UTR act,STAT1 blocker,STAT3 inh,NF-kB expr up,STAT3 activator
COC(=O)/C(C#N)=C1/C=Cc2ccccc2N1,130.4*,24.1,-30.1,17.7,1.73,88.9
NNC(=O)CCc1ccc(S(=O)(=O)N2CCOCC2)cc1,103.6,3.2,-5.0,-0.5,1.12,101.5
Cc1cccc(N=c2oc3cc(O)ccc3cc2C(N)=O)c1,130.1*,-11.4,-33.0,6.3,1.91,99.2
CCC(C)(C)c1ccc(Oc2ccc(N)cc2)cc1,34.5,-79.7,69.6*,81.3*,0.27,35.2
COc1ccc(/C=C/C(=O)c2ccc(O)cc2)cc1,111.6,48.5,-14.0,nt,2.57,nt
O=C(CCS(=O)(=O)c1ccccc1)Nc1nc(-c2cccs2)cs1,93.1,-6.0,7.6,-2.2,0.77,101.8
O=[N+]([O-])c1cc(S(=O)(=O)NC2=NCCCCC2)ccc1NCC1CCCCC1,89.2,2.4,9.8,23.7,0.75,85.7
c1ccc(CSc2ccc(-c3ccco3)nn2)cc1,144.7*,110.2,-50.0,18.6,3.94*,86.2
COc1ccc(C2=NN(S(C)(=O)=O)C(c3ccc4nccnc4c3)C2)cc1 (configuration not stated),135.9*,41.0,-40.3,-13.6,2.25,109.2
O=C1C2C3CCC(C3)C2C(=O)N1c1ccc(OS(=O)(=O)c2ccccc2)cc1 (configuration not stated),137.1*,105.6,-44.1,-0.4,1.7,104.4
CN(C)c1ccccc1C(=O)c1ccccc1N(C)C,132.0*,-90.9,-35.1,-0.4,2.48,109.2
O=C1NN=COc2ccccc21,96.6,5.4,2.7,-28.4,1.03,133.3*
COc1ccc(S(=O)(=O)N(C)C)cc1NC(=O)CSc1nnc(-c2cccnc2)o1,99.5,17.7,-0.8,6.2,1.2,101.4
Cn1cc(CN2CCC[C@H]2CO)c(-c2cccc(Cl)c2)n1,96.5,10.7,2.1,2.4,1.15,101.8
CCOC(=O)N1CCN(C(=O)CCNS(=O)(=O)c2ccc3c(c2)c(=O)n(C)c(=O)n3C)CC1,105.3,3.3,-6.9,4.9,0.85,97.3
CCOC(=O)c1ccc(NC(=O)c2cc3ccccc3o2)cc1,112.7,23.9,-13.0,13.0,1.77,94.2
c1ccc(Cn2ccc(-c3cnc(-c4ccccc4)s3)n2)cc1,141.7*,124.7,-45.1,22.8,6.77*,85.7
O=C(NC1C(=O)NNC1c1ccccc1)c1ccc(F)cc1 (configuration not stated),129.4*,3.0,-32.2,2.9,1.62,100.9
C/C(=N/NC(=O)C(O)(c1ccccc1)c1ccccc1)c1ccc([N+](=O)[O-])o1,79.9,11.9,21.2,0.9,0.81,101.1
CC1CCN(c2ccc(C(=O)NCCc3ccccc3)cn2)CC1,132.3*,31.0,-32.7,-8.5,1.59,110.8
O=C(NN1CCN(Cc2ccccc2Cl)CC1)c1ccc(Br)cc1,89.6,2.6,9.9,27.5,1.16,81.6
O=C(CCCOc1ccccc1)Nc1nc2ccccc2[nH]1,129.9*,61.9,-31.9,10.2,1.46,95.2
CC1=NN(c2ccccc2)C(=O)/C1=C/c1cccs1,97.8,1.2,2.5,-24.9,1.01,125.4
CCOC(=O)c1c(-c2ccccc2)nc2ccc(C)cn12,137.9*,66.0,-42.4,-16.6,2.2,114.2
Cc1ccc(N(CC(=O)Nc2ccc(-c3nc4ccc(C)cc4s3)cc2)S(C)(=O)=O)cc1,139.7*,121.1,-46.7,2.9,1.85,106.1

# Screening results (PubChem)
